Changes are numbered by the printed parent chain.
Assays:
surface groove of MCL-1 = conditions: ref Kotschy et al., 2016; cited from earlier work
[1] = ref Kotschy et al., 2016; cited from earlier work
SEC = target: the molecule itself; experiment: SEC
BIM = type: binding, mouse; conditions: Mcl-1-deleted murine livers reconstituted by scAAV; MS in duplicate
Method in brief: (§1)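 Mcl-1 floxed mice (6–8 weeks, mixed sex) received tail-vein scAAV-LP1-Cre (2×10^11 genome copies) plus GFP control or FLAG-MCL-1 (wild-type, OMM-only or Matrix-only isoform) vectors (5×10^10 copies). Two weeks later, liver mitochondria were isolated by differential centrifugation and a 70%/30% Percoll gradient. Anti-FLAG M2 IP was run in 0.5% NP40/Tris pH 7.5 for 90 min, with FLAG-peptide elution. Three livers were pooled per IP; MS was run in duplicate, Sequest, ~1% FDR.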

PUMA = type: binding, mouse; conditions: Mcl-1-deleted murine livers reconstituted by scAAV; MS in duplicate
Method in brief: as §1

MCAD = type: binding, mouse; conditions: Mcl-1-deleted murine livers reconstituted by scAAV; MS in duplicate
Method in brief: as §1

SCAD = type: binding, mouse; conditions: Mcl-1-deleted murine livers reconstituted by scAAV; MS in duplicate
Method in brief: as §1

Cc1c(-c2c(-c3ccc(F)o3)sc3ncnc(O[C@H](Cc4ccccc4OCc4ccnn4CC(F)(F)F)C(=O)O)c23)ccc(OCCN2CCN(C)CC2)c1Cl [S63845]
Selectivity for MCL-1 (surface groove of MCL-1): selectively targets the surface groove of MCL-1 | Toxicity in treated mice [1]: lack of overt toxicity, including cardiotoxicity

B1: recombinant human VLCAD (aa 40-655), His-tagged (enzyme, UniProt P49748-1 40-655, looked up)
chain: YAGGAAQLALDKSDSHPSDALTRKKPAKAESKSFAVGMFKGQLTTDQVFPYPSVLNEEQTQFLKELVEPVSRFFEEVNDPAKNDALEMVEETTWQGLKELGAFGLQVPSELGGVGLCNTQYARLVEIVGMHDLGVGITLGAHQSIGFKGILLFGTKAQKEKYLPKLASGETVAAFCLTEPSSGSDAASIRTSAVPSPCGKYYTLNGSKLWISNGGLADIFTVFAKTPVTDPATGAVKEKITAFVVERGFGGITHGPPEKKMGIKASNTAEVFFDGVRVPSENVLGEVGSGFKVAMHILNNGRFGMAAALAGTMRGIIAKAVDHATNRTQFGEKIHNFGLIQEKLARMVMLQYVTESMAYMVSANMDQGATDFQIEAAISKIFGSEAAWKVTDECIQIMGGMGFMKEPGVERVLRDLRIFRIFEGTNDILRLFVALQGCMDKGKELSGLGSALKNPFGNAGLLLGEAGKQLRRRAGLGSGLSLSGLVHPELSRSGELAVRALEQFATVVEAKLIKHKKGIVNEQFLLQRLADGAIDLYAMVVVLSRASRSLSEGHPTAQHEKMLCDTWCIEAAARIREGMAALQSDPWQQELYRNFKSISKALVERGGVVTSNPLGF
stoichiometry N (SEC): 2

B2: FLAG-MCL-1: full-length protein, reconstituted into Mcl-1−/− murine livers (protein, UniProt P97287 1-331, looked up)
chain: MFGLRRNAVIGLNLYCGGASLGAGGGSPAGARLVAEEAKARREGGGEAALLPGARVVARPPPVGAEDPDVTASAERRLHKSPGLLAVPPEEMAASAAAAIVSPEEELDGCEPEAIGKRPAVLPLLERVSEAAKSSGADGSLPSTPPPPEEEEDDLYRQSLEIISRYLREQATGSKDSKPLGEAGAAGRRALETLRRVGDGVQRNHETAFQGMLRKLDIKNEGDVKSFSRVMVHVFKDGVTNWGRIVTLISFGAFVAKHLKSVNQESFIEPLAETITDVLVRTKRDWLVKQRGWDGFVEFFHVQDLEGGIRNVLLAFAGVAGVGAGLAYLIR
modifications: full-length FLAG tag
Interaction with BIM (FLAG pull-down) (BIM): pulled down native VLCAD and established physiologic interactors of MCL-1, such as BIM and PUMA | Interaction with PUMA (FLAG pull-down) (PUMA): pulled down native VLCAD and established physiologic interactors of MCL-1, such as BIM and PUMA | Interaction with MCAD (FLAG pull-down) (MCAD): not MCAD or SCAD | Interaction with SCAD (FLAG pull-down) (SCAD): not MCAD or SCAD

B3: FLAG-MCL-1^OMM: mutant MCL-1 construct with an internal FLAG tag that only generates the OMM isoform (protein)
chain: B2 chain with R5A, R6A
modifications: left off: FLAG, internal (at residue 134), kept
Interaction with BIM (FLAG pull-down) (BIM): BIM and PUMA were enriched | Interaction with PUMA (FLAG pull-down) (PUMA): BIM and PUMA were enriched

Source: paper PMC5916823 (Molecular cell, 2018)
